Laboratory results reported in ChEMBL document CHEMBL1135455, “3-Aminopyrrolidinone farnesyltransferase inhibitors: design of macrocyclic compounds with improved pharmacokinetics and excellent cell potency” (J Med Chem, 2002).

Tests used:
[1] = molecular target: T1, Protein farnesyltransferase (Homo sapiens, UniProt P49354+P49356); assay: Inhibition of human farnesyltransferase in an enzyme assay.
[2] = molecular target: T2, Protein farnesyltransferase (Rattus norvegicus, UniProt Q02293+Q04631); assay: Inhibition of Farnesyltransferase in H-ras-transformed Rat cells by radiotracer assay (CRAFTI)
[3] = molecular target: Geranylgeranyl transferase type I (Homo sapiens, UniProt P49354+P53609); assay: Inhibitory activity against geranylgeranyl transferase; assay type: protein-complex assay
[4] = molecular target: T2, Protein farnesyltransferase; assay: Inhibition of Farnesyltransferase in cells, evaluated in a radiotracer assay for farnesyltransferase inhibition (CRAFTI), in cultured H-ras-transformed Rat cells
[5] = Pharmacokinetic data at 0.5 mg/kg dose given to dogs intravenously.; assay type: ADME, organism-based, Canis lupus familiaris; design: dose 0.5 mg/kg, route intravenous; details: dog, iv; for half-life / Vd: in vivo; for Vd: read-out: Vdss; for clearance: plasma, read-out: Clp
Summary of the method: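 Compound was given intravenously in DMSO to two dogs, in some cases as a mixture with five other compounds. Plasma levels were measured by LC-MS.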

[6] = molecular target: T1, Protein farnesyltransferase; assay: Inhibition of HDJ2 farnesylation in PSN-1 cells over 7 hr assay; assay type: functional, cell-based
[7] = molecular target: T1, Protein farnesyltransferase; assay: Inhibition of Farnesyltransferase at 10 pM enzyme concentration
Cytochrome P450 3A4 [8] = molecular target: T3, Cytochrome P450 3A4 (Homo sapiens, UniProt P08684); assay: (§1) Inhibition of human Cytochrome P450 3A4 by macrocycles
[9] = molecular target: T1, Protein farnesyltransferase; assay: Inhibition of HDJ2 farnesylation in PSN-1 cells over 7 hr assay in the presence of 50% human serum.; assay type: functional, cell-based
Cytochrome P450 3A4 [10] = molecular target: T3, Cytochrome P450 3A4; assay: Inhibition of dog Cytochrome P450 3A by macrocycles
[11] = molecular target: T1, Protein farnesyltransferase; assay: Inhibition of Farnesyltransferase at 10 pM enzyme concentration; remark: listed apart in the source
[12] = molecular target: T1, Protein farnesyltransferase; assay: Inhibition of HDJ2 farnesylation in PSN-1 cells over 7 hr assay in the presence of 50% human serum; assay type: functional, cell-based
Cytochrome P450 3A4 [13] = molecular target: T3, Cytochrome P450 3A4; assay: as §1; assay type: ADME
Summary of the method: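 Pooled liver microsomes, dog (7) or human (8, 9), at 0.25 mg protein/mL were incubated 10 min with 75 µM testosterone and an NADPH-generating system, with or without compound (0.05-100 µM). 6β-Hydroxytestosterone was quantified by LC-MS/MS against a cortisone internal standard. IC50 was taken from product formed relative to the control incubation.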

[14] = molecular target: Voltage-gated inwardly rectifying potassium channel KCNH2 (Homo sapiens, UniProt Q12809); assay: Inflection point affinity for binding to K+ channel HERG.; details: IP
[15] = Bioavailability in dog (dose 1 mg/kg i.v.); details: in vivo, iv
[16] = Clearance in dog (dose 1 mg/kg i.v.); details: plasma, iv
[17] = suboptimal plasma half-life caused a10% prolongation of QTc interval in dogs at a plasma level of […]; assay type: ADME, organism-based, Canis lupus familiaris; details: dog
[18] = Oral bioavailability of active FTIs in dogs; assay type: ADME, organism-based, Canis lupus familiaris; details: dog, in vivo
[19] = Pharmacokinetic data for dose given to dogs intravenously (oral PK study in parentheses); assay type: ADME, organism-based, Canis lupus familiaris; details: dog, in vivo
Summary of the method: (§2)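 Dogs, two per compound, dosed intravenously in DMSO or orally as a 0.5% methocellulose suspension. Some compounds were given intravenously as a cassette with five other compounds. Plasma levels were quantitated by LCMS.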

[20] = Pharmacokinetic data at 1 mg/kg dose given to dogs intravenously; assay type: ADME, organism-based, Canis lupus familiaris; design: dose 1 mg/kg, route intravenous; details: dog, iv
Summary of the method: as §2

T3 sequence (P08684 whole entry): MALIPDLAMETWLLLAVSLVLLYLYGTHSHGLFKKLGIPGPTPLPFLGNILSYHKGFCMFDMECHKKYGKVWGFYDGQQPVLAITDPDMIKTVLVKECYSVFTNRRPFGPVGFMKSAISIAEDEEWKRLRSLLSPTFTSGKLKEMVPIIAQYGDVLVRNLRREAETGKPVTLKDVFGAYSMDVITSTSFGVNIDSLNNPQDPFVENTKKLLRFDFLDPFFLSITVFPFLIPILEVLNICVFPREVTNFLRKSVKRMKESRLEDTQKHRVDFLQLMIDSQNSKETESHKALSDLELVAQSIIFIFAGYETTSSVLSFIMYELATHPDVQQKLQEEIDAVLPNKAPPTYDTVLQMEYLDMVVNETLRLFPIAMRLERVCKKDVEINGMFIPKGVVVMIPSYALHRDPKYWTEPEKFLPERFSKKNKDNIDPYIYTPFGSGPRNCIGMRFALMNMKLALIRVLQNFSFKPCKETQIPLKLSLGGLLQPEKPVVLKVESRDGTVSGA
Chain of Voltage-gated inwardly rectifying potassium channel KCNH2 (Q12809 whole entry): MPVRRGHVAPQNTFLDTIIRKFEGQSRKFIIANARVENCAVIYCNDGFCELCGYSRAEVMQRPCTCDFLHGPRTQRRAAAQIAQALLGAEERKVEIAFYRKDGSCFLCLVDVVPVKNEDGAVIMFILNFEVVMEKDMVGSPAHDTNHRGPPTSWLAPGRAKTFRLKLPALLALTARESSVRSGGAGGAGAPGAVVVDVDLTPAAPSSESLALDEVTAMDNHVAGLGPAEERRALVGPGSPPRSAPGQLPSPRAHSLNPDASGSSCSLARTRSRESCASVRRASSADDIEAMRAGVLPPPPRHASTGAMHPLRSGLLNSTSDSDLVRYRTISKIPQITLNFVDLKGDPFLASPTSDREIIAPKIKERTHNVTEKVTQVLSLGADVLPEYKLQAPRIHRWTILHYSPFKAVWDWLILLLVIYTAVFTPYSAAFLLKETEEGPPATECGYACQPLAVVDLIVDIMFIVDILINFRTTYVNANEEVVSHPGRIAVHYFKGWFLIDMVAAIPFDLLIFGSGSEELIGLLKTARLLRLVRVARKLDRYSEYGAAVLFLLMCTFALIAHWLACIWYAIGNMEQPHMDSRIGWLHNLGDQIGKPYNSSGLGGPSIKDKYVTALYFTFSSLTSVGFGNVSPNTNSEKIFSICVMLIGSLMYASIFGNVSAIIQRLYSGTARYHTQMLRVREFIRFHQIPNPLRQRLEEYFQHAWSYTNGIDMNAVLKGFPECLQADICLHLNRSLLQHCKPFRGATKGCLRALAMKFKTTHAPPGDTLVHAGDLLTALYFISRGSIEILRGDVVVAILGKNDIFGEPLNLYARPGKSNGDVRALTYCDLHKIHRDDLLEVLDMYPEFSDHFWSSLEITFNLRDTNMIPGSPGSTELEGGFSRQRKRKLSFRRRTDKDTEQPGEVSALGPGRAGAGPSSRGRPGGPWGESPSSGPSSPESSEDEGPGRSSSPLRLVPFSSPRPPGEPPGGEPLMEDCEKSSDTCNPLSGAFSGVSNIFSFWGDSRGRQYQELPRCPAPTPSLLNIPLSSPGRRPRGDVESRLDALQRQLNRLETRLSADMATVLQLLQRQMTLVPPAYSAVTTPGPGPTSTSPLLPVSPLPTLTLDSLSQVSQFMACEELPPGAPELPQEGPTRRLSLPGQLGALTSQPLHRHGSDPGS

| Structure (SMILES) | IC50 [1] | IC50 [3] | IC50 [4] | half-life [5] | Vd [5] | clearance [5] | also measured |
| --- | --- | --- | --- | --- | --- | --- | --- |
| N#Cc1ccc2cc1Oc1cc(Cl)cc(c1)CN1CCC(NCc3cncn3C2)C1=O (stereo unspecified) | 23 nM | > 20000 nM |  |  |  |  | IC50 [2]: 6.4 nM |
| N#Cc1ccc2cc1Oc1cccc(c1)-c1ccccc1N1CCC(NCc3cncn3C2)C1=O (stereo unspecified) | 1.3 nM | 810 nM | 0.032 nM | 52.8 min | 0.61 L/kg | 8 mL/min/kg | EC50 [6]: 0.67 nM; IC50 [7]: 0.06 nM; IC50 (Cytochrome P450 3A4 [8]): < 0.05 µM; EC50 [9]: 0.58 nM |
| N#Cc1ccc2cc1Oc1ccc3cccc(c3c1)N1CCC(NCCc3cncn3C2)C1=O (stereo in doubt; 67) |  |  | 0.44 nM |  |  |  |  |
| CC1c2ccc(C#N)c(c2)Oc2cccc(c2)CN2CCC(NCc3cncn31)C2=O (single isomer, unassigned; diastereomer B) | 1.9 nM |  | 0.87 nM | 46.8 min | 0.69 L/kg | 12 mL/min/kg | IC50 (Cytochrome P450 3A4 [10]): 6.1 µM |
| N#Cc1ccc2cc1Oc1cccc(c1)CN1CC[C@@H](NCc3cncn3C2)C1=O |  |  | 0.66 nM |  |  |  | EC50 [6]: 6.1 nM; IC50 [11]: 2 nM; EC50 [12]: 13 nM |
| N#Cc1ccc2cc1Oc1ccc3c(c1)[C@@H](CC3)N1CC[C@@H](NCc3cncn3C2)C1=O |  |  | 0.22 nM | 102 min | 0.27 L/kg | 2.1 mL/min/kg | IC50 (Cytochrome P450 3A4 [10]): 10.4 µM; IC50 (Cytochrome P450 3A4 [8]): 6.6 µM |
| CN1CCc2cncn2Cc2ccc(C#N)c(c2)Oc2ccc3cccc(c3c2)N2CC[C@H]1C2=O |  |  | 0.21 nM | 114 min | 0.25 L/kg | 1.4 mL/min/kg |  |
| N#Cc1ccc2cc1Oc1ccc3cccc(c3c1)N1CC[C@@H](NC(=O)Cc3cncn3C2)C1=O |  |  | 13 nM |  |  |  |  |
| N#Cc1ccc2cc1Oc1ccc3cccc(c3c1)N1CC[C@H](NC(=O)Cc3cncn3C2)C1=O |  |  | 6.8 nM | 102 min | 0.19 L/kg | 1.5 mL/min/kg | IC50 (Cytochrome P450 3A4 [13]): 8.1 µM |
| N#Cc1ccc2cc1Oc1cccc(c1)C(c1cccc(Cl)c1)N1CCC(NCc3cncn3C2)C1=O (single isomer, unassigned; diastereomer A) | 25 nM | 820 nM |  |  |  |  | IC50 [2]: 210 nM |
| N#Cc1ccc2cc1Oc1cccc(c1)C(c1cccc(Cl)c1)N1CCC(NCc3cncn3C2)C1=O (single isomer, unassigned; diastereomer B) | 2.5 nM | 7000 nM | 200 nM |  |  |  |  |
| N#Cc1ccc2cc1Oc1ccc3cccc(c3c1)N1CCN(CC1=O)Cc1cncn1C2 |  |  | 0.29 nM |  |  |  |  |
| CN1Cc2cncn2Cc2ccc(C#N)c(c2)Oc2ccc3c(c2)C(CC3)N2CCC1C2=O (stereo unspecified) | 1.4 nM | > 20000 nM | 0.64 nM |  |  |  | IC50 [14]: 2600 nM |
| N#Cc1ccc2cc1Oc1ccc3cccc(c3c1)N1CC[C@@H](NCc3cncn3C2)C1=O | 1.6 nM |  | 4.4 nM |  |  |  |  |
| N#Cc1ccc2cc1Oc1ccc3c(c1)[C@@H](CCC3)N1CC[C@@H](NCc3cncn3C2)C1=O [(1R,5R)-30-OXO-19-OXA-2,6,10,12-TETRAAZAHEXACYCLO[18.6.2.1^{2,5}.1^{14,18}.0^{8,12}.0^{23,27}]TRIACONTA-8,10,14(29),15,17,20(28),21,23(27)-OCTAENE-17-CARBONITRILE (STRUCTURAL MIX)] | < 1 nM | 390 nM | 0.054 nM | 28.8 min | 0.36 L/kg | 7.3 mL/min/kg | EC50 [6]: 0.18 nM; EC50 [12]: 0.25 nM |
| N#Cc1ccc2cc1Oc1ccc3cccc(c3c1)N1CC[C@H](NCc3cncn3C2)C1=O |  |  | 3.8 nM |  |  |  | EC50 [6]: 48 nM; EC50 [9]: 130 nM |
| N#Cc1ccc2cc1Oc1ccc3c(c1)[C@@H](CCO3)N1CC[C@H](NCc3cncn3C2)C1=O |  |  | 1.8 nM |  |  |  |  |
| CN1Cc2cncn2Cc2ccc(C#N)c(c2)Oc2ccc3cccc(c3c2)N2CCC1C2=O (stereo unspecified) | 4.9 nM | 2200 nM | 39 nM | 606 min | 0.21 L/kg | 0.26 mL/min/kg | IC50 (Cytochrome P450 3A4 [8]): 5 µM |
| N#Cc1ccc2cc1Oc1ccc3c(c1)[C@@H](CCO3)N1CC[C@@H](NCc3cncn3C2)C1=O |  |  | 0.063 nM |  |  |  | Vd [15]: 0.34 L/kg; half-life [15]: 54 min; clearance [16]: 5.5 mL/min/kg |
| N#Cc1ccc2cc1Oc1ccc3c(c1)[C@@H](CCC3)N1CC[C@H](NCc3cncn3C2)C1=O | 1.5 nM | 2200 nM | 0.21 nM |  |  |  | EC50 [6]: 3 nM; EC50 [9]: 4.4 nM |
| N#Cc1ccc2cc1Oc1cccc(c1)C(c1ccccc1)N1CCC(NCc3cncn3C2)C1=O (stereo in doubt; 26A) | 58 nM | 1600 nM | 230 nM |  |  |  |  |
| N#Cc1ccc2cc1Oc1ccc3c(c1)[C@H](CC3)N1CC[C@@H](NCc3cncn3C2)C1=O |  |  | 41 nM | 252 min | 0.5 L/kg | 1.3 mL/min/kg | IC50 (Cytochrome P450 3A4 [10]): 14.8 µM; IC50 (Cytochrome P450 3A4 [8]): 2.8 µM |
| N#Cc1ccc2cc1Oc1cccc(c1)C(c1ccccc1)N1CCC(NCc3cncn3C2)C1=O (single isomer, unassigned; diastereomer B) | 10 nM | 5800 nM |  |  |  |  | IC50 [2]: 34 nM |
| N#Cc1ccc2cc1Oc1ccc3c(c1)[C@H](CC3)N1CC[C@H](NCc3cncn3C2)C1=O |  |  | 93 nM |  |  |  |  |
| N#Cc1ccc2cc1Oc1cccc(c1)CN1CC[C@H](NCc3cncn3C2)C1=O | 54 nM |  |  |  |  |  | IC50 [2]: 13 nM |
| N#Cc1ccc2cc1Oc1ccc(Br)c(c1)CN1CCC(NCc3cncn3C2)C1=O (stereo unspecified) | 1.4 nM | 9200 nM | 0.19 nM | 96 min | 0.53 L/kg | 3.2 mL/min/kg | EC50 [6]: 1.6 nM; IC50 (Cytochrome P450 3A4 [8]): 6.1 µM; EC50 [9]: 1 nM |
| CC1c2ccc(C#N)c(c2)Oc2cccc(c2)CN2CCC(NCc3cncn31)C2=O (single isomer, unassigned; diastereomer A) | 170 nM | > 20000 nM | 74 nM |  |  |  |  |
| N#Cc1ccc2cc1Oc1ccc3cccc(c3c1)N1CCC(NCCc3cncn3C2)C1=O (stereo in doubt; 66) |  |  | 0.32 nM |  |  |  | Vd [15]: 0.57 L/kg; bioavailability [15]: 92%; half-life [15]: 120 min; IC50 (Cytochrome P450 3A4 [10]): 0.6 µM; EC50 [6]: 4.3 nM; IC50 [11]: 0.19 nM; clearance [16]: 3.9 mL/min/kg; IC50 (Cytochrome P450 3A4 [8]): 6 µM; EC50 [9]: 7.5 nM |
| N#Cc1ccc(Cn2cncc2CN[C@H]2CCN(Cc3cccc(Cl)c3)C2=O)cc1 |  |  |  |  |  |  | half-life [17]: 66 min; bioavailability [18]: 81%; bioavailability [19]: 81%; half-life ([20]; in vivo): 66 min; Vd ([20]; in vivo, read-out: Vdss): 0.45 L/kg; clearance ([20]; plasma, read-out: Clp): 5.8 mL/min/kg; IC50 (Cytochrome P450 3A4 [8]): 1 µM |
| CN1CCc2cncn2Cc2ccc(C#N)c(c2)Oc2ccc3cccc(c3c2)N2CC[C@@H]1C2=O |  |  | 0.57 nM |  |  |  |  |
